The nature of this data set: Toxicity liver stage against HepG2, at 10uM. Details: test concentration 10 uM, cell line HepG2-A16-CD81EGFP. The data set is classed as cell-based. Particulars: human, HepG2-A16-CD81EGFP cells; read-out: INHIBITION
Put shortly:
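Uninfected HepG2-A16-CD81EGFP cells, 3 × 10^3 per well, 1536-well, plated on prespotted compound at 10 μM final, parasite-free screening media added to match infected plates; puromycin 10 μM positive, DMSO 0.5% negative; run in parallel with 48 h PbLuc assay at 37 °C, 5% CO2; viability by CellTiter-Glo luminescence, normalized to controls.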
In the case of `Cn1c(=O)c2c(n3ncnc13)NC(=O)CC2c1cccc(F)c1` (stereo not given), the cytotoxicity at 10 µM was determined as 2.05%.

In the case of `N#Cc1ncn(CCS(=O)(=O)c2ccc(Br)cc2)n1`, the cytotoxicity at 10 µM is -17.2%. The result for `CC(C)(CNc1ccc(S(=O)(=O)C(F)F)cc1)N1CCOCC1` reads 26.7%; that for `O=S(=O)(Nc1cnc(N2CCOCC2)nc1)c1ccc(Cl)cc1`, -5.82%; that for `Cc1ccc(N2N=C(C(N)=O)S(=O)(=O)c3cccnc32)cc1`, 4.28%. For the compound `O=C(CCc1ccccc1)N1CCn2cc(CN3CCCC3)nc2C1`, the cytotoxicity at 10 µM is -1.66%. With `Cc1sc(NC(=O)CCC(=O)O)c(C(N)=O)c1-c1ccc(Cl)cc1Cl`, the cytotoxicity at 10 µM amounted to 15.6%. `CC(C)(C)C(=O)N1CCCC1c1nc(O)cc(-c2ccccn2)n1` (stereo not given): the cytotoxicity at 10 µM was -1.26%. Under `CN1CC(=O)N(c2cccnc2)Cc2c(NC3CC3)ncnc21` stands 5.28%; under `Cc1cc(C(=O)NCc2ccc(F)cc2)c2c(C3CCNC3)noc2n1` (stereo not given), 7.08%.

For the compound `O=C(c1ccc(Cl)cc1)N1CCC(N2CCOC2=O)CC1`, the cytotoxicity at 10 µM amounted to 7.72%.

Turning to `O=C(NCCN1CCOCC1)c1cnc(-c2ccccc2F)s1`, the cytotoxicity at 10 µM is 0.277%. Consider `Cc1ccc(C(=O)NS(=O)(=O)Cc2ccc(F)cc2)cc1S(C)(=O)=O`, for which the cytotoxicity at 10 µM is -7.36%. The result for `Cc1ccc(C)c(CC(=O)NC2CCS(=O)(=O)CC2)c1` reads -9.56%.

For `CNS(=O)(=O)Cc1cccc(CNCc2ccsc2)c1`, the cytotoxicity at 10 µM is 11.7%.

For the compound `O=C(NCC(O)c1cccs1)c1sccc1OC(F)F` (stereo not given), the cytotoxicity at 10 µM was -2.45%. As for `Cc1noc(NCc2cn(C)nc2-c2cccnc2)n1`, the cytotoxicity at 10 µM was 6.87%. Under `CCCNC(=O)C(C)NC(=O)Nc1ccccc1SC(F)F` (stereo not given) stands 5.09%; under `Cc1cc(C(=O)NCC2CCC3(CC2)OCCO3)[nH]n1`, -10.7%; under `CN(Cc1ccccc1)C(=O)CCS(=O)(=O)c1ccc2c(c1)OCCO2`, -7.08%. Under `c1cc(CN2CCc3cncnc3C2)c2c(c1)OCCO2` stands -3.67%.

As for `O=C1CCC(=O)N1CCOc1nc(-c2ccccc2Cl)no1`, the cytotoxicity at 10 µM is 6.97%. For the compound `CN(C)S(=O)(=O)c1cccc(CNc2cc(CO)ccc2Cl)c1`, the cytotoxicity at 10 µM came out at 5.36%. Under `Cc1ccc(C(=O)O)cc1S(=O)(=O)N(CC(C)O)c1ccccc1` (stereo not given) stands 9.83%; under `CC(C)Nc1ncccc1C(=O)NCc1cnc(N(C)C)n1C`, -10.1%. The result for `CNC(=O)COc1cccc(CNC(=O)c2c(C)noc2C)c1` reads -4.93%; that for `CNC(=O)C1CCCN(C(=O)OC)C1` (stereo not given), -6.06%; that for `CCCN1CCC(N2CCN(c3cc(C)nc(COC)n3)CC2)CC1`, -0.332%. The result for `Cc1cc(CNC(C)Cn2cncn2)ccc1Br` (stereo not given) reads 2.33%; that for `CC(=O)N1CCC(C(=O)NC2CCc3nccn3C2)CC1` (stereo not given), -13.4%; that for `Cc1cc(NCc2ccc(S(N)(=O)=O)cc2)nc(C)n1`, -2.08%. As for `Cc1cc(C(C)(O)CNC(=O)OC(C)(C)C)c(C)o1` (stereo not given), the cytotoxicity at 10 µM turned out to be 10.5%. Under `COc1ccnc(N2CCCN(C(=O)CCc3cnn(C)c3)CC2)n1` stands 17.7%; under `Cc1ncc(CNCC(=O)NCC(F)(F)F)n1-c1ccccc1`, 5.57%. As for `CCN1CC2(CC1=O)CN(C(C)=O)CCN(C(=O)NC)C2` (stereo not given), the cytotoxicity at 10 µM is -3.62%. On to `O=C1C[C@H]2[C@H](CCN2C(=O)c2ccno2)N1CC1CC1`, for which the cytotoxicity at 10 µM was found to be 2.77%.

In the case of `Cn1cc(C2COC3(CCN(C(=O)c4ccn(C)n4)CC3)C2)cn1` (stereo not given), the cytotoxicity at 10 µM is -66.5%. For `CN(C)C(=O)NC1COC2(CCN(Cc3ccc(N(C)C)cc3)CC2)C1` (stereo not given), the cytotoxicity at 10 µM is -77%. The result for `O=C(NCCN1CCOCC1)C1=NOC2(CCN(Cc3nccs3)C2)C1` (stereo not given) reads -79.3%; that for `CN(Cc1ccco1)[C@@H]1CN(Cc2ccoc2)C[C@@H]2CCCO[C@@H]21`, -1.6%. Under `COCC(=O)NCc1cc(=O)n2c(n1)CN(Cc1ccsc1)CCC2` stands 0.281%; under `Cc1noc([C@H]2C[C@@H]3CCN(C(=O)C4CCOCC4)C[C@H]3O2)n1`, 7.62%.

Regarding `O=C(C1CCOC1)N1CCc2ncc(CNc3ccccn3)n2CC1` (stereo not given), the cytotoxicity at 10 µM came to 0.0499%.

Take `c1ccc(-c2nc(CCNc3nnc(C4CCC4)o3)no2)cc1`: the cytotoxicity at 10 µM is -3.37%.

As for `CCC(CO)N(Cc1cccs1)C(=O)Cc1ccncc1` (stereo not given), the cytotoxicity at 10 µM is -9.67%.

With `CN(Cc1n[nH]c2c1CCCC2)c1cc(N2CCOCC2)nc(N)n1`, the cytotoxicity at 10 µM was -7.7%. Under `Cc1ccnn1CCC(=O)N(Cc1ccsc1)CC(C)C` stands -57.4%; under `O=C(NCc1nc(C2CCCCC2)no1)C1CC(=O)N(C2CC2)C1` (stereo not given), 1.5%. As to `O=C(Nc1ccc(-c2ccccc2)cc1)N1C[C@@H]2CNC[C@]2(C(=O)O)C1`, the cytotoxicity at 10 µM is -44.7%. In the case of `CN(C)CCN(C)c1ccc(-c2nc(COc3ccccc3)no2)cn1`, the cytotoxicity at 10 µM amounted to 4.35%. As for `CCC[C@@H]1CN(Cc2nnc(-c3cccc(F)c3)o2)C[C@H]1NC(C)=O`, the cytotoxicity at 10 µM was 0.833%. Regarding `CC(C)SCC(=O)NCc1cc2n(n1)CCCN(C1CCCCC1)C2`, the cytotoxicity at 10 µM came to 2.37%. Under `CS(=O)(=O)c1cnc(CC2CC2)nc1C1CCCNC1` (stereo not given) stands -33.5%. Under `CC[C@@H](CO)NC(=O)c1coc(COc2ccc3sc(C)nc3c2)n1` stands 4.67%; under `Cc1cccc(C)c1NC(=O)c1cccc(CN2CCCC2C)c1` (stereo not given), 4.73%. As to `CC(C)NC(=O)[C@@H]1C[C@H](N)CN1C(=O)C1(c2ccc(Cl)cc2)CCC1`, the cytotoxicity at 10 µM came to 3.92%. As for `Cc1[nH]nc(CCC(=O)NCC2CCCN(C3CCCC3)C2)c1C` (stereo not given), the cytotoxicity at 10 µM was -7.7%. `Cc1cc(C)cc(N2CCN(Cc3cccnc3)CC2=O)c1`: the cytotoxicity at 10 µM was 5.02%. The result for `Cc1ccccc1OC(C(=O)N1CCC2(CC1)CN(C)C(=O)O2)C(C)C` (stereo not given) reads -52.4%; that for `Cc1ccnc(C(Nc2nccc(-c3ccc(C)nc3C)n2)C2CC2)c1` (stereo not given), -1.89%; that for `CC(=O)Nc1cccc(C(=O)N2CCc3c(nc(N(C)C)[nH]c3=O)C2)c1`, 5.9%. Under `CSc1ccc(-n2ccnc2-c2cc3n(n2)CCNC3)cc1` stands -9.94%. The result for `Cc1cc(C)nc(CN2CCOC(c3ccc(Cl)cc3)C2)n1` (stereo not given) reads -2.43%; that for `C=C(C)CNCC1(O)CCCN(Cc2ccc(F)c(F)c2)C1=O` (stereo not given), -1.12%. For `Cc1nn(C)cc1-c1ccnc(N2CCCN(CC(C)C)CC2)n1`, the cytotoxicity at 10 µM is 4.26%. In the case of `COc1ccc(SC(C)C(=O)N2CCC(C(N)=O)CC2)cc1` (stereo not given), the cytotoxicity at 10 µM stood at 2.28%.

For `CCCC1(NC(=O)C(c2ccccc2C)N(C)C)CC1` (stereo not given), the cytotoxicity at 10 µM was -40.4%. In the case of `Cc1ccc2nc(CNCCCN3CCCC3)cc(O)c2c1`, the cytotoxicity at 10 µM was -49.6%. In the case of `Cn1cc(CN2CC[C@@H]3[C@@H](CCC(=O)N3CCC3=CCCCC3)C2)cn1`, the cytotoxicity at 10 µM is -8.68%. Consider `c1ccc(-c2nc(CNC3CCc4ncnn4C3)no2)cc1` (stereo not given), for which the cytotoxicity at 10 µM is -4.16%. The result for `Cc1nccn1C1CCCN(C(=O)c2ccc(-n3cccn3)nc2)C1` (stereo not given) reads -9.18%; that for `Cc1occc1C(=O)N1CCCN(Cc2nccn2C(C)C)CC1`, -9.24%; that for `O=C(NCc1nn(-c2ccccc2)c2c1CCC2)NC1CCC(O)CC1` (stereo not given), -7.75%. On to `CN(C(=O)Nc1ccncc1)C1CCN(c2ccccc2)C1=O` (stereo not given), for which the cytotoxicity at 10 µM is -10.1%. The result for `Cc1cc(C)n(C2CCCN(C(=O)CCNc3ncccn3)C2)n1` (stereo not given) reads -2.53%; that for `CN(C)CC1CN(CCOc2cccc(C#N)c2)CCO1` (stereo not given), -9.63%. Under `Cc1cn2c(n1)CCC(NC(=O)CCn1ccnn1)C2` (stereo not given) stands -2.53%. The result for `CCC(=O)N1CCN(C(=O)CCn2cccn2)CC1` reads -2.6%; that for `O=C(NCCNc1ncccn1)C1CCN(C(=O)C2CC2)CC1`, -3.02%; that for `Cc1nc(C)n(C2CCCN(C(=O)c3cnc[nH]3)C2)n1` (stereo not given), -5.04%.

On to `O=C(c1ccc(F)cc1Cl)N1CCC(Nc2cccnn2)CC1`, for which the cytotoxicity at 10 µM was -8.08%. As for `c1csc(-c2noc(C3CCCNC3)n2)c1` (stereo not given), the cytotoxicity at 10 µM is -2.5%. The result for `Cc1ccc(CN(CCCn2ccnc2)Cc2c[nH]cn2)s1` reads -4.99%. On to `COc1ccc(CN2CCO[C@H]3[C@H](Oc4ccccn4)CC[C@@H]32)cc1`, for which the cytotoxicity at 10 µM amounted to 21.5%. The result for `Cc1cccc(CN2CCC3(CCN(Cc4ccccn4)C3)C2=O)c1` (stereo not given) reads 12%; that for `O=C1CC[C@H]2[C@H](CCN2Cc2ccccn2)N1CC1CCOCC1`, 3.59%. In the case of `O[C@H]1CCN(Cc2ccoc2)[C@H]1Cc1cccnc1`, the cytotoxicity at 10 µM stood at 2.36%.

Regarding `Cc1nnc(N2CCCC3(CN(Cc4cnn(C)c4)CCO3)C2)o1` (stereo not given), the cytotoxicity at 10 µM is 4.12%.

As for `CCOCC1CN(CCN(C)C)Cc2cnn(CC3CCCC3)c21` (stereo not given), the cytotoxicity at 10 µM came out at 5.77%.

As for `c1cncc(-c2nnn3c2COCC(CNCC2CCOCC2)C3)c1` (stereo not given), the cytotoxicity at 10 µM was -75.4%.

Take `Cc1noc(C)c1CN1C[C@@H]2COC[C@@H](CC(=O)N3CCCCO3)[C@@H]2C1`: the cytotoxicity at 10 µM was -72.4%. As to `CNC(=O)c1cnc(C=Cc2cc(OC)c3c(c2)OCCO3)s1`, the cytotoxicity at 10 µM worked out at 12.9%. Regarding `CN1C[C@@H]2C[C@H](C(=O)Nc3cccnc3)[C@H](C1)O2`, the cytotoxicity at 10 µM is -71.1%. Under `CCC=C(C)C(=O)NCCc1csc(N2CCCC2)n1` stands 18.7%. As to `Cc1cc(C(=O)N2C[C@@H]3C(CN(C)CCc4ccccn4)[C@@H]3C2)c(C)o1` (stereo not given in full), the cytotoxicity at 10 µM was -50.1%.
